Measurements published in ChEMBL document CHEMBL1143978, “Novel 1,3,4-thiadiazolium-2-phenylamine chlorides derived from natural piperine as trypanocidal agents: chemical and biological studies” (Bioorg Med Chem, 2008).

Experiments:
Trypanosoma cruzi [1] = test: Antiparasitic activity against Trypanosoma cruzi Y epimastigote; assay type: functional, organism-based
Procedure, shortened: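 Y-strain epimastigotes (1×10^5 cells) grown in BHI with hemin, folic acid and 5% heat-inactivated FCS at 28 °C, with or without compound. DMSO final was 0.05%, and controls contained the same DMSO. After 7 days, live parasites were counted directly in a Neubauer chamber. IC50 is the mean of triplicate experiments.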

[2] = Cytotoxicity against mouse macrophages after 72 hrs; assay type: cell-based, Macrophage; details: read-out: LD50
Procedure, shortened: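 Murine peritoneal macrophages seeded at 1.10⁶ cells/well in RPMI with 10% FCS and allowed to attach 24 h at 37 °C. Exposed 72 h to compounds in DMSO (final solvent at most 0.05%). Washed with PBS, trypan blue added (final 0.01%), and 200 cells counted in a Neubauer chamber for membrane permeability. IC50 is the mean of triplicate experiments.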

Trypanosoma cruzi [3] = test: Antiparasitic activity against Trypanosoma cruzi Y trypomastigotes; assay type: functional, organism-based
Trypanosoma cruzi [4] = test: Antiparasitic activity against Trypanosoma cruzi Y amastigotes; assay type: functional, organism-based
Procedure, shortened: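 Resident peritoneal macrophages from uninfected BALB/c mice, once adhered, infected with T. cruzi metacyclic trypomastigotes at 10:1 parasite/macrophage for 1 h at 37 °C, 5% CO2. Free parasites washed off with PBS, then 72 h with compound at […]. Methanol-fixed, Giemsa-stained. 200 cells counted in triplicate for % infected cells, amastigotes per macrophage and endocytic index.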

SMILES | IC50 (Trypanosoma cruzi [1]) | CC50 at 72 h [2] | IC50 (Trypanosoma cruzi [3]) | IC50 (Trypanosoma cruzi [4])
O=[N+]([O-])c1cc2c(cc1/C=C/c1sc(Nc3ccccc3)n[n+]1-c1ccccc1)OCO2 | 0.64 µM | 1.08 µM |  | 
c1ccc(Nc2n[n+](-c3ccccc3)c(CCCCc3ccc4c(c3)OCO4)s2)cc1 | 31.5 µM |  |  | 
O=[N+]([O-])c1cc2c(cc1CCc1sc(Nc3ccccc3)n[n+]1-c1ccccc1)OCO2 | 40.8 µM |  |  | 
c1ccc(Nc2n[n+](-c3ccccc3)c(CCc3ccc4c(c3)OCO4)s2)cc1 | 83.4 µM |  |  | 
O=[N+]([O-])c1cc2c(cc1-c1sc(Nc3ccccc3)n[n+]1-c1ccccc1)OCO2 | 13.4 µM | 6.62 µM |  | 
c1ccc(Nc2n[n+](-c3ccccc3)c(-c3ccc4c(c3)OCO4)s2)cc1 | 113 µM |  |  | 
O=[N+]([O-])c1cc2c(cc1CCCCc1sc(Nc3ccccc3)n[n+]1-c1ccccc1)OCO2 | 45.2 µM |  |  | 
C(/C=C/c1sc(Nc2ccccc2)n[n+]1-c1ccccc1)=C\c1ccc2c(c1)OCO2 | 10.8 µM | 38.6 µM | 6.7 µM | 1350 nM
C(=C\c1sc(Nc2ccccc2)n[n+]1-c1ccccc1)/c1ccc2c(c1)OCO2 | 4.13 µM | 1.95 µM |  | 
O=C(Cn1ccnc1[N+](=O)[O-])NCc1ccccc1 [BENZNIDAZOLE] |  |  | 6.61 µM | 2510 nM
O=C(/C=C/C=C/c1ccc2c(c1)OCO2)N1CCCCC1 [PIPERINE] | 7.31 µM | 20 µM |  | 4910 nM
